The values that follow come from ChEMBL document CHEMBL1124934, “Synthesis and structure-activity relationships of dynorphin A-(1-8) amide analogues” (J Med Chem, 1990).

The structures appear in SMILES notation. pIC50, pKi: −log10 of the molar value. Square brackets hold non-standard residues; d marks the D form. Peptide text beside a SMILES is read from it. NMeY = CN[C@@H](Cc1ccc(O)cc1)C(=O)O; NMeF = CN[C@@H](Cc1ccccc1)C(=O)O; Sar = CNCC(=O)O A value given as a limit tells only on which side of the number the result lay.

In experiment [1] the target is T1, Mu-type opioid receptor (Cavia porcellus, UniProt P97266). Nature of the experiment: Evaluated for inhibitory activity against Opioid receptor mu 1 of guinea pig ileum (GPI). It counts as tissue-based.
T1 sequence (P97266 whole entry): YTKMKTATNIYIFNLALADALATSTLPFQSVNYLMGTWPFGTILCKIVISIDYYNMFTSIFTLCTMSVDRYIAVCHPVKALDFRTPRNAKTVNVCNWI
In experiment [2] the target is Delta-type opioid receptor (Mus musculus, UniProt P32300). Nature of the experiment: Evaluated for inhibitory activity against Opioid receptor delta 1 of mouse vas deferens (MVD). It counts as tissue-based.
Delta-type opioid receptor, sequence (P32300 whole entry): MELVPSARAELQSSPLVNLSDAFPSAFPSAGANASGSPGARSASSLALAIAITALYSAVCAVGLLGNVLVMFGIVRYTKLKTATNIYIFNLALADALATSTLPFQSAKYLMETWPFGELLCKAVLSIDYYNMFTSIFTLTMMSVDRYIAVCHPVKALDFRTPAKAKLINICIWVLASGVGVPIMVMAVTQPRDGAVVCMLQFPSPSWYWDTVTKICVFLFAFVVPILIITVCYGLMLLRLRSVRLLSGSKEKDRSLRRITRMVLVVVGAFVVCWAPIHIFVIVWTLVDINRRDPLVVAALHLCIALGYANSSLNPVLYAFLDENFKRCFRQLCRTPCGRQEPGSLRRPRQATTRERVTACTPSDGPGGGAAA
In experiment [3] the target is T1, Mu-type opioid receptor. The experiment in a line: Binding affinities against Opioid receptor mu 1 of guinea pig brain membrane using [3H]DAGO as the radioligand using competition binding assays. The procedure, abridged: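 μ-site competition binding on crude P2 membranes from male Hartley guinea pig brain (1 g original wet weight/20 mL, 50 mM Tris-HCl pH 7.6) with 5 nM [3H]DAGO and varied competitor, 60 min at 25 °C. GF/B filtration (1% polyethylenimine presoaked), six ice-cold buffer rinses, scintillation counting. Nonspecific binding with 10 μM levallorphan. Mean of five or six determinations ± SEM.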

Broadly, the pIC50 is the negative decadic logarithm of the IC50, by convention in mol/L. Lower therefore signals a high IC50. `CN[C@@H](Cc1ccc(O)cc1)C(=O)NCC(=O)NCC(=O)N[C@@H](Cc1ccccc1)C(=O)N(C)[C@@H](CC(C)C)C(=O)N[C@@H](CCCNC(=N)N)C(=O)N[C@@H](CCCNC(=N)N)C(=O)N[C@H](CC(C)C)C(N)=O`: the pIC50 against Mu-type opioid receptor [1] was 7.92; in experiment [2], 7.60.
For `CN[C@@H](Cc1ccc(O)cc1)C(=O)NCC(=O)N[C@H](C)C(=O)N[C@@H](Cc1ccccc1)C(=O)N[C@@H](CC(C)C)C(=O)N[C@@H](CCCN=C(N)N)C(=O)N[C@@H](CCCN=C(N)N)C(=O)N[C@@H](CC(C)C)C(N)=O`, in that order: 7.90 and 6.68.
The corresponding values for `CCNC(=O)[C@@H](CC(C)C)NC(=O)[C@H](CCCNC(=N)N)NC(=O)[C@H](CCCNC(=N)N)NC(=O)[C@H](CC(C)C)NC(=O)[C@H](Cc1ccccc1)NC(=O)CNC(=O)CNC(=O)[C@H](Cc1ccc(O)cc1)NC` are 9.15 and 8.34.
Consider `CN[C@@H](Cc1ccc(O)cc1)C(=O)NCC(=O)NCC(=O)N[C@@H](Cc1ccccc1)C(=O)N[C@H](C)C(=O)N[C@@H](CCCNC(=N)N)C(=O)N[C@@H](CCCNC(=N)N)C(=O)N[C@H](CC(C)C)C(N)=O`, for which the negative-log IC50 (pIC50) on Mu-type opioid receptor [1] is 5.22; in experiment [2], 5.01.
With `CN[C@@H](Cc1ccc(O)cc1)C(=O)NCC(=O)NNC(=O)N[C@@H](Cc1ccccc1)C(=O)N[C@@H](CC(C)C)C(=O)N[C@@H](CCCNC(=N)N)C(=O)N[C@@H](CCCNC(=N)N)C(=O)N[C@H](CC(C)C)C(N)=O`, the figures for the pIC50 (at Mu-type opioid receptor [1]; in experiment [2]) were 7.73 and 7.20, respectively.
Consider `CN[C@@H](Cc1ccc(O)cc1)C(=O)NCC(=O)NCC(=O)N[C@@H](Cc1ccccc1)C(=O)N[C@@H](CC(C)C)C(=O)N[C@@H](CCCN=C(N)N)C(=O)N[C@@H](CCCN=C(N)N)C(=O)N[C@@H](CC(C)C)C(N)=O`, for which the pIC50 against Mu-type opioid receptor [1] was less than 5.52.
In the case of `CN[C@@H](Cc1ccc(O)cc1)C(=O)NCC(=O)NCC(=O)N[C@@H](Cc1ccccc1)C(=O)N[C@@H](CC(C)C)C(=O)N[C@@H](CCCCN=C(N)N)C(=O)N[C@@H](CCCN=C(N)N)C(=O)N[C@H](CC(C)C)C(N)=O`, the pIC50 at Mu-type opioid receptor [1] was 8.59; in experiment [2] it was 7.92.
As to `CCCCCCNC(=O)[C@@H](CC(C)C)NC(=O)[C@H](CCCNC(=N)N)NC(=O)[C@H](CCCNC(=N)N)NC(=O)[C@H](CC(C)C)NC(=O)[C@H](Cc1ccccc1)NC(=O)CNC(=O)CNC(=O)[C@H](Cc1ccc(O)cc1)NC`, the pIC50 at Mu-type opioid receptor [1] was 8.18; in experiment [2], 7.65.
The pKi is −log10 of the Ki, conventionally taken in molar units. The low end stands for a large Ki, the high end for a small Ki. In the case of `CCNC(=O)[C@@H](CC(C)C)NC(=O)[C@H](CCCN=C(N)N)N(C)C(=O)[C@H](CCCN=C(N)N)NC(=O)[C@H](CC(C)C)NC(=O)[C@H](Cc1ccc([N+](=O)[O-])cc1)NC(=O)CNC(=O)CNC(=O)[C@H](Cc1ccc(O)cc1)NC`, the pIC50 against Mu-type opioid receptor [1] was 9.30; in experiment [2], 8.43. The compound further gave a negative logarithm of the Ki (pKi) at Mu-type opioid receptor [3] of 8.76.
Turning to `CN[C@@H](Cc1ccc(O)cc1)C(=O)NCC(=O)NCC(=O)N[C@@H](Cc1ccccc1)C(=O)N[C@@H](CC(C)C)C(=O)N(C)[C@@H](CCCN=C(N)N)C(=O)N[C@@H](CCCN=C(N)N)C(=O)N[C@H](CC(C)C)C(N)=O`, the results for the pIC50 (against Mu-type opioid receptor [1]; in experiment [2]) were 7.69 and 6.94, respectively.
As to `CC[C@H](C)[C@H](NC(=O)[C@H](CCCNC(=N)N)NC(=O)[C@H](CCCNC(=N)N)NC(=O)[C@H](CC(C)C)NC(=O)[C@H](Cc1ccccc1)NC(=O)CNC(=O)CNC(=O)[C@@H](N)Cc1ccc(O)cc1)C(N)=O`, the negative-log IC50 (pIC50) is 9.70 at Mu-type opioid receptor [1] and 8.52 in experiment [2]. This compound also had a negative logarithm of the Ki (pKi) on Mu-type opioid receptor [3] of 8.15.
Regarding `CC(C)C[C@H](NC(=O)[C@H](CCCNC(=N)N)NC(=O)[C@H](CCCNC(=N)N)NC(=O)[C@H](CC(C)C)NC(=O)[C@H](Cc1ccccc1)NC(=O)CNC(=O)CN(C)C(=O)[C@@H](N)Cc1ccc(O)cc1)C(N)=O` (H-Y[Sar]GFLRRL-NH2), the values for the pIC50 (against Mu-type opioid receptor [1]; in experiment [2]) were 6.05 and 5.75, respectively.
For `CN[C@@H](Cc1ccc(O)cc1)C(=O)NCC(=O)NCC(=O)N(C)[C@@H](Cc1ccccc1)C(=O)N[C@@H](CC(C)C)C(=O)N[C@@H](CCCNC(=N)N)C(=O)N[C@@H](CCCNC(=N)N)C(=O)N[C@@H](CC(C)C)C(N)=O` (H-[NMeY]GG[NMeF]LRRL-NH2), in that order: 7.57 and 6.92.
